Active and inactive are the calls of the source. The rule behind the calls is not given here.
Key:
OE33 = test: Antiproliferative activity against human OE33 cells assessed as reduction in cell viability incubated for 72 hrs by presto blue assay; type: functional
Outline: (§1)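 3500 cells per well seeded and grown 24 h, then exposed to compound for 72 h. Viability read with PrestoBlue reagent per manufacturer's protocol, and GI50 taken from this.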

OE19 = test: Antiproliferative activity against human OE19 cells assessed as reduction in cell viability incubated for 72 hrs by presto blue assay; type: functional; outline: as §1
[1] = Drug uptake in human OE19 cells assessed as cytoplasmic retention at 1.25 uM measured after 30 mins by RFP-tagged histone H2B staining based confocal microscopy; settings: oe19, 30 min
[2] = target: T1, Histone deacetylase (Homo sapiens) (UniProt Q13547+O15379+Q9UBN7+Q92769+Q9UQL6+Q8WUI4+Q9BY41+Q96DB2+P56524+Q9UKV0+Q969S8); test: Inhibition of HDAC in human OE33 cells assessed as increase in histone H3 acetylation at 6.5 uM incubated for 48 hrs by Western blot analysis; type: cell-based
Outline: (§2)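 500,000 OE33 or 750,000 OE19 cells treated 48 h. Histones isolated, 5 µg nuclear extract run on 15% SDS-PAGE and blotted. Probed overnight at 4 °C with anti-acetyl-histone H3 (Lys9) and anti-histone H3, compared with untreated controls.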

[3] = Drug uptake in human OE19 cells assessed as cytoplasmic retention at 1.25 uM measured after 30 mins by RFP-tagged histone H2B staining based confocal microscopy; type: ADME, cell-based; settings: oe19, 0.5 h
Outline: (§3)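 Cells transfected with cDNA for histone H2B–RFP (DNA:reagent 1:1), then incubated 30 min with 1.25 µM compound. Imaged by confocal microscopy with 63× objective and 405 nm excitation.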

Histone deacetylase 1 = Histone deacetylase 1 (Homo sapiens, UniProt Q13547); test: Inhibition of recombinant human full length C-terminal Flag/His-tagged HDAC1 expressed in baculovirus infected Sf9 cells using ZMAL as substrate incubated for 90 mins by fluorometric method
[4] = Drug uptake in human OE19 cells assessed as increase in fluorescence intensity at 1.25 uM measured for every 10 sec for 30 mins by fluorescence based assay; type: ADME, cell-based; settings: oe19, 0.5 h
Outline: (§4)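 Cells exposed to 1.25 µM compound, fluorescence recorded at Ex 370 nm / Em 530 nm every 10 s for 30 min on an epifluorescence microscope (40× objective). Treatment started 1 min before recording. Representative images taken at 15 min.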

[5] = target: Histone deacetylase 3/Nuclear receptor corepressor 2 (HDAC3/NCoR2) (Homo sapiens, UniProt O15379); test: Inhibition of recombinant human C-terminal GST/His-tagged HDAC3 (1 to 428 residues) co-expressed with human N-terminal GST-tagged NCOR2 (395 to 489 residues) in baculovirus infected Sf9 cells using ZMAL as substrate incubated for 90 mins by fluorometric method
Histone deacetylase 2 = Histone deacetylase 2 (Homo sapiens, UniProt Q92769); test: Inhibition of recombinant human full length C-terminal Flag-tagged HDAC2 expressed in baculovirus infected Sf9 cells using ZMAL as substrate incubated for 90 mins by fluorometric method; type: cell-based
[6] = Drug uptake in human OE33 cells assessed as increase in fluorescence intensity at 1.25 uM measured after 15 mins by microscopic method; type: ADME, cell-based; settings: oe33, 0.25 h; outline: as §4
[7] = Drug uptake in human OE19 cells assessed as increase in fluorescence intensity at 1.25 uM measured after 15 mins by microscopic method; type: ADME, cell-based; settings: oe19, 0.25 h; outline: as §4
[8] = Drug uptake in human OE33 cells assessed as increase in fluorescence intensity at 1.25 uM measured for every 10 sec for 30 mins by fluorescence based assay; type: ADME, cell-based; settings: oe33, 0.5 h; outline: as §4
[9] = Drug uptake in human OE33 cells assessed as cytoplasmic retention at 1.25 uM measured after 30 mins by RFP-tagged histone H2B staining based confocal microscopy; settings: oe33, 30 min
[10] = target: T2, Protein deacetylase HDAC6 (Homo sapiens, UniProt Q9UBN7); test: Inhibition of recombinant human full length C-terminal GST-tagged HDAC6 expressed in baculovirus infected Sf9 cells using ZMAL as substrate incubated for 90 mins by fluorometric method
T2 sequence (Q9UBN7 whole entry): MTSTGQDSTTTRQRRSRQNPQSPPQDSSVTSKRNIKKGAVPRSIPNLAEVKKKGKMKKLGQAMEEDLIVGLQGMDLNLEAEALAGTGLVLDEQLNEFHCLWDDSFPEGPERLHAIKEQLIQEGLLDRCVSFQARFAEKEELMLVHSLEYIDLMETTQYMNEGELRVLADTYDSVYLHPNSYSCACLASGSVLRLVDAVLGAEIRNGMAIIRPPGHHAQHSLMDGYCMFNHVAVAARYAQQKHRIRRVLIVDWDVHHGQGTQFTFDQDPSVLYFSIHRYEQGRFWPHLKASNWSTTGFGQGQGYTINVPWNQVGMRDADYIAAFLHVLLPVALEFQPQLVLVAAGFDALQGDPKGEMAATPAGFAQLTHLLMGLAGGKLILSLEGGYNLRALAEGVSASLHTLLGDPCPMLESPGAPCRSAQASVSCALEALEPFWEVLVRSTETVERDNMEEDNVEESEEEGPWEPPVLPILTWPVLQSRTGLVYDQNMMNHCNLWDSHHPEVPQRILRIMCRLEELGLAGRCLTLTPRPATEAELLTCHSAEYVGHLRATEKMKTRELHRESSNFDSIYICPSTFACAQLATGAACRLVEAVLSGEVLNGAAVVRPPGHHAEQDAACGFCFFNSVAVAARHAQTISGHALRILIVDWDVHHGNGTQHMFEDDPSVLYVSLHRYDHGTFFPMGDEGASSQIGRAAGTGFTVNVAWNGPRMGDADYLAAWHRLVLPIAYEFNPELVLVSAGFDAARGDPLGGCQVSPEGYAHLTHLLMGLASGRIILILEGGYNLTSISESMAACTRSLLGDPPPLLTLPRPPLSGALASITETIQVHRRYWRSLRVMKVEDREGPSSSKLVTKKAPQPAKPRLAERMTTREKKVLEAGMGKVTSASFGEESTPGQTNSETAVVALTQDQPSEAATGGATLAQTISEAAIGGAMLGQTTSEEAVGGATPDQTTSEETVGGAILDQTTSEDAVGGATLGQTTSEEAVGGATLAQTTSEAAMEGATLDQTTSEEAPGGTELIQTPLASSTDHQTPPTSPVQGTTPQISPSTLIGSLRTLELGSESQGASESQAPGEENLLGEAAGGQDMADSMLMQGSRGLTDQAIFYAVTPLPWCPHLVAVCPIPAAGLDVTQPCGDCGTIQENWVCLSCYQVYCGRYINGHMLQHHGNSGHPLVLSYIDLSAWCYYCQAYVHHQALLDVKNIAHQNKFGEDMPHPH

[11] = target: T1, Histone deacetylase (Homo sapiens); test: Inhibition of HDAC in human OE19 cells assessed as increase in histone H3 acetylation at 6.5 uM incubated for 48 hrs by Western blot analysis; type: cell-based; outline: as §2
[12] = Drug uptake in human OE33 cells assessed as cytoplasmic retention at 1.25 uM measured after 30 mins by RFP-tagged histone H2B staining based confocal microscopy; type: ADME, cell-based; settings: oe33, 0.5 h; outline: as §3
[13] = target: T1, Histone deacetylase (Homo sapiens); test: Inhibition of HDAC in human OE33 cells assessed as increase in histone H3 acetylation at 0.6 uM incubated for 48 hrs by Western blot analysis; type: cell-based; outline: as §2
[14] = target: T1, Histone deacetylase (Homo sapiens); test: Inhibition of HDAC in human OE19 cells assessed as increase in histone H3 acetylation at 0.6 uM incubated for 48 hrs by Western blot analysis; type: cell-based; outline: as §2
[15] = target: T1, Histone deacetylase (Homo sapiens); test: Inhibition of HDAC in human OE33 cells assessed as increase in histone H3 acetylation at 2.25 uM incubated for 48 hrs by Western blot analysis; type: cell-based; outline: as §2
[16] = target: T1, Histone deacetylase (Homo sapiens); test: Inhibition of HDAC in human OE19 cells assessed as increase in histone H3 acetylation at 2.25 uM incubated for 48 hrs by Western blot analysis; type: cell-based; outline: as §2

Sequence of Histone deacetylase 2 (Q92769 whole entry): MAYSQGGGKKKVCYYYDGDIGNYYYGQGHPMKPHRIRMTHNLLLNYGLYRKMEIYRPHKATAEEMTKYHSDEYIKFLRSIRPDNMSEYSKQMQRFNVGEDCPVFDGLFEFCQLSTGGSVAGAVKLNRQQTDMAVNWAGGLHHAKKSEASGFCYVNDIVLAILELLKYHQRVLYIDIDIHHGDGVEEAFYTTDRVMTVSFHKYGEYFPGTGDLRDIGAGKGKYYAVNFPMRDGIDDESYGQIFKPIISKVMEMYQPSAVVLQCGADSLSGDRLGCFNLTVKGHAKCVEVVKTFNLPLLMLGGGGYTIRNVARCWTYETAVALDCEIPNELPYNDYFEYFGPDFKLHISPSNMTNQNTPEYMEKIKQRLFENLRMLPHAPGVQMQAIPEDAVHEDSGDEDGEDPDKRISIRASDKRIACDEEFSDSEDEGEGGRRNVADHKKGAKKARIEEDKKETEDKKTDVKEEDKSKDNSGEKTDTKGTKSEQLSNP
Sequence of Histone deacetylase 1 (Q13547 whole entry): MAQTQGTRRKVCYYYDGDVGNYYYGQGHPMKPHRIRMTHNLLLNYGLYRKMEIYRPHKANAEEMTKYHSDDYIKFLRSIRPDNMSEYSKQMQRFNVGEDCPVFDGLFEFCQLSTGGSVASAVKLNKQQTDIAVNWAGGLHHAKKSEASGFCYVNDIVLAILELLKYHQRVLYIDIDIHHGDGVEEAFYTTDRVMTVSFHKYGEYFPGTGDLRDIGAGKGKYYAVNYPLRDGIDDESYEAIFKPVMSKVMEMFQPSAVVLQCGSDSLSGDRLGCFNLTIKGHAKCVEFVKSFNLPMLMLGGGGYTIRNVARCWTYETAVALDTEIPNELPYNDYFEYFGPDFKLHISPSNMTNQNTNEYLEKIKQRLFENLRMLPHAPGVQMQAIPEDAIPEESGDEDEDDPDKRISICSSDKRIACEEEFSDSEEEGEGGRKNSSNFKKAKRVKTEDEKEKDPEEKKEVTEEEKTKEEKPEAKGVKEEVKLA
Sequence of Histone deacetylase 3/Nuclear receptor corepressor 2 (HDAC3/NCoR2) (O15379 whole entry, the tested form may be a part): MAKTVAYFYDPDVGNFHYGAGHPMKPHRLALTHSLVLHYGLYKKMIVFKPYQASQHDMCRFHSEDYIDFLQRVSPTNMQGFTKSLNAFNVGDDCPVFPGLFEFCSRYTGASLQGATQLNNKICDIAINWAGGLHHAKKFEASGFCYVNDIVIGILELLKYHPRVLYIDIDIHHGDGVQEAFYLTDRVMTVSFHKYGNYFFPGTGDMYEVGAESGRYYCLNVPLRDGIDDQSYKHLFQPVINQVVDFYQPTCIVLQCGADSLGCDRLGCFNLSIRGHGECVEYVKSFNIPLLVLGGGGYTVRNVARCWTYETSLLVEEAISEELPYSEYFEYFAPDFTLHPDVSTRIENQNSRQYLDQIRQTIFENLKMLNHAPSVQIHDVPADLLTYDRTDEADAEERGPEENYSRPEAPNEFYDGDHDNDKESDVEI
Sequence of Histone deacetylase 3/Nuclear receptor corepressor 2 (HDAC3/NCoR2) (Q9Y618 whole entry, further chain, the tested form may be a part): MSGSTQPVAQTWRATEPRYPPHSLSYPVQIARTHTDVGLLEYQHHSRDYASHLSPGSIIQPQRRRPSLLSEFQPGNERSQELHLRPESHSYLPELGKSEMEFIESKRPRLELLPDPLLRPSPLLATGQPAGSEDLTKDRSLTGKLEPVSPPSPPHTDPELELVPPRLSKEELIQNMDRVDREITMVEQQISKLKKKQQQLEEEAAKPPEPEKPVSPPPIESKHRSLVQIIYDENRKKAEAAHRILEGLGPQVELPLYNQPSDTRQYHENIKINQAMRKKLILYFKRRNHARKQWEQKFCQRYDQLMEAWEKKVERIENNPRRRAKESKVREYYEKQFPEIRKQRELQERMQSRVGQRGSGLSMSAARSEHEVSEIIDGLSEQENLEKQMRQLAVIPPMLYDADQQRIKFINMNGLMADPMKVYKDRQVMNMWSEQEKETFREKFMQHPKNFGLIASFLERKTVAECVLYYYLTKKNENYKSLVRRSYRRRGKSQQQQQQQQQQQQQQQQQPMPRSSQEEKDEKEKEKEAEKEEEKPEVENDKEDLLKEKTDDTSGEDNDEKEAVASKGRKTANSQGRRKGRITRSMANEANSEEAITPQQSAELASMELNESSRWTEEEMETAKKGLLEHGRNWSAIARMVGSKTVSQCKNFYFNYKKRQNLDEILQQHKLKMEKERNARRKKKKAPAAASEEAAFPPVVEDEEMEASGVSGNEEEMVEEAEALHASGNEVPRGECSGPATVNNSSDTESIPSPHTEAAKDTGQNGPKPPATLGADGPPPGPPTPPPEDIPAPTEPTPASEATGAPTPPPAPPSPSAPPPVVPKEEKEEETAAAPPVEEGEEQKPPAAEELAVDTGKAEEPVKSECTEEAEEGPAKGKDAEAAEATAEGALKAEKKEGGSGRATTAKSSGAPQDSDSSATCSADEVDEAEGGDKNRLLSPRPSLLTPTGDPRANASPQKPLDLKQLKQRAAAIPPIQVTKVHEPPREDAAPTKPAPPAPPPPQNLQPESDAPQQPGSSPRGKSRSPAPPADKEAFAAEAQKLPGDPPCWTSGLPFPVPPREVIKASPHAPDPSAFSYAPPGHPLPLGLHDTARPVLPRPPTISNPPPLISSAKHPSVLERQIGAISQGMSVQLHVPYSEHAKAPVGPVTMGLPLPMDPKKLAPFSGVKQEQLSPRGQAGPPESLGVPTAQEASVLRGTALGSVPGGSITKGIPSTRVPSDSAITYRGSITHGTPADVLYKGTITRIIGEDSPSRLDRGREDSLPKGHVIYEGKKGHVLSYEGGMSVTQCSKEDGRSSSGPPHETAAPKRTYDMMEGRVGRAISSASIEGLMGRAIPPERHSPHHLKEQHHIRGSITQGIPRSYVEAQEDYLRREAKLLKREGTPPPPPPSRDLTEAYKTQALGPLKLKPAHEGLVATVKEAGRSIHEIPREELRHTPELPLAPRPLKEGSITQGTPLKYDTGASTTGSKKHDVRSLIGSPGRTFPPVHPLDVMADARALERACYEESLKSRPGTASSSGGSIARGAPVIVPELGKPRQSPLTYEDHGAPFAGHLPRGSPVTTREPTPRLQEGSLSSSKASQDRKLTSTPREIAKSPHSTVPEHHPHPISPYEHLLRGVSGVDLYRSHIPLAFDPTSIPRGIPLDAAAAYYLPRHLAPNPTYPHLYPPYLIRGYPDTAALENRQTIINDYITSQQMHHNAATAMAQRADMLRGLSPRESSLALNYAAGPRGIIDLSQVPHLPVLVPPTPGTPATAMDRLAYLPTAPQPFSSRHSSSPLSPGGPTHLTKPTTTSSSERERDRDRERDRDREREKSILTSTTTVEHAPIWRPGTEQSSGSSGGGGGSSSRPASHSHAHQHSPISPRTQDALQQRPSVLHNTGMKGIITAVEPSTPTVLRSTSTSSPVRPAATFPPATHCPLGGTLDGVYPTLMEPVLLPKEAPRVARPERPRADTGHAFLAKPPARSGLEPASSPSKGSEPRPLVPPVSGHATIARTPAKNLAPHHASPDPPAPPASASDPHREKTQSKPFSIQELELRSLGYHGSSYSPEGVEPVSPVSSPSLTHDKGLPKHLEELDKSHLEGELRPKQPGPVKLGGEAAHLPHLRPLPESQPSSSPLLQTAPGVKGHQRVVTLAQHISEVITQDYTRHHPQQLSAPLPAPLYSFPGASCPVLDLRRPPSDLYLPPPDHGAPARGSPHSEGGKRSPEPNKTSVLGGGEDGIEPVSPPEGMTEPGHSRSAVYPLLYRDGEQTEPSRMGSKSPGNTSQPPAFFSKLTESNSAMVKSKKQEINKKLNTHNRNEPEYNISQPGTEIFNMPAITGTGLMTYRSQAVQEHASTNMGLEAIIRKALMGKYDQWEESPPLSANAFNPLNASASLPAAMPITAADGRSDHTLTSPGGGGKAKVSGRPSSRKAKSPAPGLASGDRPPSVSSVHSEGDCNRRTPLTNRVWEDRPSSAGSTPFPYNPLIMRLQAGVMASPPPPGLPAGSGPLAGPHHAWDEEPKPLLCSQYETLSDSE

Structure (SMILES)	Drug uptake [1]	GI50 (OE33; Homo sapiens, OE33, 72 h) [nM]	Drug uptake [3]	GI50 (OE19; Homo sapiens, OE19, 72 h) [µM]	IC50 (Histone deacetylase 1) [nM]	Drug uptake [4]	IC50 [5] [nM]	IC50 (Histone deacetylase 2) [nM]	Drug uptake [6]	Drug uptake [7]	Drug uptake [8]	Drug uptake [9]	IC50 [10] [nM]	Drug uptake [12]	further results
O=C(CCCCCCC(=O)Nc1ccccc1)NO [VORINOSTAT]	–	–	–	–	–	–	–	–	–	–	–	–	–	–	GI50 (OE33): 1120 nM; GI50 (OE19): 1.42 µM
CN(C)c1cccc2c(S(=O)(=O)N(CC(=O)NCc3ccccc3)Cc3ccc(C(=O)NO)cc3)cccc12	Active	6230	Active	12.9	915	Active	1020	3500	Active	Active	Active	Active	132	Active	inhibition [2]: Active; inhibition [11]: Active
CN(C)c1cccc2c(S(=O)(=O)N(CC(=O)NCc3ccccc3)Cc3ccc(C(=O)Nc4ccccc4N)cc3)cccc12	Active	4590	Active	9.1	676	Active	1130	668	Active	Active	Active	Active	> 10000	Active	inhibition [13]: Active; inhibition [14]: Active
CN(C)c1cccc2c(S(=O)(=O)N(CCCCCC(=O)NO)CC(=O)NCc3ccccc3)cccc12	Active	776	Active	0.925	34	Active	87	81	Active	Active	Active	Active	46	Active	inhibition [15]: Active; inhibition [16]: Active

Reference: ChEMBL document CHEMBL4396931, “Fluorescent analogs of peptoid-based HDAC inhibitors: Synthesis, biological activity and cellular uptake kinetics” (Bioorg Med Chem, 2019)
